Experimental findings from ChEMBL document CHEMBL2375299, “Synthesis and structure-activity relationships of carboxylic acid derivatives of pyridoxal as P2X receptor antagonists” (Bioorg Med Chem, 2013) are described below.

The source made the active and inactive calls. No cut-off for these calls is given here.

A word on the inhibition: it is the relative decrease from the control value, in per cent. As a reminder, the IC50 is the concentration needed to halve the response being measured.

Experiment [1] deals with T1, P2X purinoceptor 1 (Mus musculus) (UniProt P51576).
T1 sequence (whole entry): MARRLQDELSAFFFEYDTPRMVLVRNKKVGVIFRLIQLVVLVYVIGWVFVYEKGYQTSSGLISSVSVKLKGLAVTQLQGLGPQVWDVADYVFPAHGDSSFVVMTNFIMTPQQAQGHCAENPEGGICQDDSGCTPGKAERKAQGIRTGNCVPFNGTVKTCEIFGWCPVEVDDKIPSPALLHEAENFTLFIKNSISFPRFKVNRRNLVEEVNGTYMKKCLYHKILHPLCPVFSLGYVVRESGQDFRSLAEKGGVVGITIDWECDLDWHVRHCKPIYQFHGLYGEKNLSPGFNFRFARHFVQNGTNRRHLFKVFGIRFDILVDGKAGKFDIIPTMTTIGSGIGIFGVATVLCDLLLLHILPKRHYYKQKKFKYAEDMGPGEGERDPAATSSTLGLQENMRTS
The experiment can be described thus: Antagonist activity at mouse recombinant P2X1 receptor expressed in Xenopus oocytes assessed as inhibition of ATP-induced ion current at 10 uM incubated for 20 mins prior to ATP-induction by two-electrode voltage clamp assay. The settings on record: Oocyte. The format is cell-based. The method in brief: (§1)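 Defolliculated Xenopus oocytes were injected with mouse P2X1 or human P2X3 cRNA (40 nL, 1 μg/mL), held 24 h at 18 °C in Barth's solution, then stored at 4 °C for up to 12 days. Two-electrode voltage clamp was run at Vh −70 mV with superfusion of Ringer's solution (pH 7.5, 18 °C). Compound was applied 20 min before 2 μM ATP (60–120 s), followed by 20 min washout. Mean ± SEM, n = 4 oocyte batches.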
A general note: Two-electrode voltage clamp holds a large cell at a set potential and records current.

Experiment [2] concerns the target T2, P2X purinoceptor 3 (Homo sapiens) (UniProt P56373).
T2 sequence (whole entry): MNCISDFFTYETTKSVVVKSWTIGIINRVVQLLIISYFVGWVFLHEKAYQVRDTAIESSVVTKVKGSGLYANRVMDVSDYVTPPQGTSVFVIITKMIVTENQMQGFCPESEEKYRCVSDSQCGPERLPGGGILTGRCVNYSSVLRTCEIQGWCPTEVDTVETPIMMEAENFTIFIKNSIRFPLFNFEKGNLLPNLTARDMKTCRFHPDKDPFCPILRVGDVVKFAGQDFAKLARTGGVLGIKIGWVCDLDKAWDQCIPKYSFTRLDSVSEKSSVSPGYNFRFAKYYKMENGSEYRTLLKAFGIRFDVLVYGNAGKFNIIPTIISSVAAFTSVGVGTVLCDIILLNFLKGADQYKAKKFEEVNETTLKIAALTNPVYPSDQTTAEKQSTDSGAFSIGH
As to the kind of experiment: Antagonist activity at human recombinant P2X3 receptor expressed in Xenopus oocytes assessed as inhibition of ATP-induced ion current at 10 uM incubated for 20 mins prior to ATP-induction by two-electrode voltage clamp assay. The format is cell-based. The settings on record: Oocyte. In a few lines: as §1

In a further experiment the target is T3, P2X purinoceptor 3 (Homo sapiens, UniProt P56373).
T3 sequence (P56373 whole entry): T2 sequence (whole entry)
The experiment can be described thus: Antagonist activity at human recombinant P2X3 receptor expressed in Xenopus oocytes assessed as inhibition of ATP-induced ion current incubated for 20 mins prior to ATP-induction by two-electrode voltage clamp assay. The format is cell-based, Oocyte. In a few lines: as §1

The target of experiment [3] is T4, P2X purinoceptor 1 (Mus musculus, UniProt P51576).
T4 sequence (P51576 whole entry): T1 sequence (whole entry)
The experiment can be described thus: (§2) Antagonist activity at mouse recombinant P2X1 receptor expressed in Xenopus oocytes assessed as inhibition of ATP-induced ion current incubated for 20 mins prior to ATP-induction by two-electrode voltage clamp assay. The format is cell-based, Oocyte. The method in brief:
as §1

A short description of experiment [4]: Selectivity ratio of IC50 for mouse recombinant P2X1 receptor to IC50 for human recombinant P2X3 receptor.
Experiment [5] addresses T1, P2X purinoceptor 1 (Mus musculus). The experiment can be described thus: Antagonist activity at mouse recombinant P2X1 receptor expressed in Xenopus oocytes assessed as inhibition of ATP-induced ion current at 100 nM incubated for 20 mins prior to ATP-induction by two-electrode voltage clamp assay. The format is cell-based. The settings on record: Oocyte. In a few lines: as §1

Experiment [6] deals with T2, P2X purinoceptor 3 (Homo sapiens). As to the kind of experiment: Antagonist activity at human recombinant P2X3 receptor expressed in Xenopus oocytes assessed as inhibition of ATP-induced ion current at 100 nM incubated for 20 mins prior to ATP-induction by two-electrode voltage clamp assay. In kind it is cell-based. The following applies: Oocyte. In a few lines:
as §1

In experiment [7] the target is T5, P2X purinoceptor 7 (Homo sapiens) (UniProt Q99572).
T5 sequence (whole entry): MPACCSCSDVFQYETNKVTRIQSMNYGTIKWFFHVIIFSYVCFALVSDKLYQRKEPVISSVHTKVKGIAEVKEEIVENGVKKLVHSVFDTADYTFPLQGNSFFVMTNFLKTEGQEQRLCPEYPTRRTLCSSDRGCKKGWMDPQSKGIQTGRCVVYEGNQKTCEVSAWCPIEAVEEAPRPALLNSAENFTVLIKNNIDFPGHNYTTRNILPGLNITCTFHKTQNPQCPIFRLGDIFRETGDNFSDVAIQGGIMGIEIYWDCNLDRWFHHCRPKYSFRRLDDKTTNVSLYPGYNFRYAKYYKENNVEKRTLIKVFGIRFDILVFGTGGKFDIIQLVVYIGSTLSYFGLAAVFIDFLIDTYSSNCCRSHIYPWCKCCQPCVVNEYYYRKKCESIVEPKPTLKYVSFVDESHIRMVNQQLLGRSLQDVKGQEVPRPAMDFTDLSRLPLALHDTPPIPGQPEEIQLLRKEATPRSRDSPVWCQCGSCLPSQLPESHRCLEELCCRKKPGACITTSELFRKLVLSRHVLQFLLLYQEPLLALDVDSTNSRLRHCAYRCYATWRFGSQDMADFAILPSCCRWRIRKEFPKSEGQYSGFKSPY
As to the kind of experiment: Antagonist activity at human P2X7 receptor expressed in HEK293 cells assessed as inhibition of BzATP-induced ethidium bromide uptake at 10 uM after 120 mins by fluorimetric analysis. In kind it is cell-based. The method in brief: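 HEK293 cells stably expressing hP2X7 were grown in DMEM with 10% FBS, trypsinized and resuspended at 2.5×10^6 cells/mL in HEPES/N-methyl-D-glucamine/KCl/glucose/0.5 mM CaCl2 buffer, pH 7.4, with 100 μM ethidium bromide. Cells were added at 2×10^5 per well to BzATP. After 120 min at 37 °C, ethidium fluorescence was read at ex 530 / em 590 nm.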

A further experiment has as its target T6, P2X purinoceptor 7 (Homo sapiens, UniProt Q99572).
T6 sequence (Q99572 whole entry): T5 sequence (whole entry)
As to the kind of experiment: Antagonist activity at P2X7 receptor (unknown origin).

The target in experiment [8] is T1, P2X purinoceptor 1 (Mus musculus). As to the kind of experiment: Antagonist activity at mouse recombinant P2X1 receptor expressed in Xenopus oocytes assessed as inhibition of ATP-induced ion current incubated for 20 mins prior to ATP-induction measured after compound washout by two-electrode voltage clamp assay. In kind it is cell-based. The following applies: Oocyte. In a few lines: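 Oocytes expressing mP2X1 were superfused with compound for 20 min before 2 μM ATP. Reversibility was checked by recording the ATP current after washout (20 min wash between ATP applications). Recordings used two-electrode voltage clamp at −70 mV in Ringer's solution, pH 7.5, 18 °C.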

For experiment [9] the target is unchanged. The experiment is described as §2. In kind it is cell-based. The following applies: Oocyte. In a few lines:
as §1

Experiment [10] addresses T7, P2X purinoceptor 1 (Homo sapiens, UniProt P51575).
T7 sequence (P51575 whole entry): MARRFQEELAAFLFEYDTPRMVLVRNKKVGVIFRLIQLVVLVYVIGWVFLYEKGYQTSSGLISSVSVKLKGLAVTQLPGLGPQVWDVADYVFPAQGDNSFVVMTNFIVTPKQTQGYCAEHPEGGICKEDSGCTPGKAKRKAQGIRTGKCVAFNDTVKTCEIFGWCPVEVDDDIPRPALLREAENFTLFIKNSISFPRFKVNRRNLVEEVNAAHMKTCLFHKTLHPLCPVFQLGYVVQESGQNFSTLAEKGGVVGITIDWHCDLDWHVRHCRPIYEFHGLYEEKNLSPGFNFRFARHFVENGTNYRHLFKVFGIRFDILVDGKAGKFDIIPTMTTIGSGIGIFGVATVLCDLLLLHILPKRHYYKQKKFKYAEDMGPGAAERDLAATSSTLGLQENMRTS
The experiment can be described thus: Antagonist activity at P2X1 receptor (unknown origin).

Regarding `Cc1ncc(/C=C/C(=O)O)c(C(=O)O)c1O`, the inhibition entry in experiment [1] and in [2] was “inactive” each time.

For the compound `Cc1ncc(CCC(=O)O)c(C(=O)O)c1O`, the inhibition in experiment [1] was determined as 14.8%; in [2] it was 15.2%.

Regarding `Cc1nc(/N=N/c2cc(S(=O)(=O)O)ccc2S(=O)(=O)O)c(COP(=O)(O)O)c(C=O)c1O` [ISOPPADS], the values for the concentration for half-maximal inhibition (IC50) at P2X purinoceptor 3 and at P2X purinoceptor 1 [3] were 0.0962 µM and 0.0307 µM, respectively. Besides, in experiment [4], the Ratio IC50 was determined as 0.3.

Take `Cc1nc(/N=N/c2ccc(C(=O)O)cc2)c(CCC(=O)O)c(C=O)c1O`: the inhibition was 48.5% in experiment [5], 56.3% in [6] and less than 50% in [7]. Besides, the Ratio IC50 in experiment [4] is 1.6.

At P2X purinoceptor 7, `Cc1nc(/N=N/c2ccc(C(=O)O)cc2)c(COP(=O)(O)O)c(C=O)c1O` displayed a half-inhibitory concentration (IC50) of 0.6 µM.

Regarding `Cc1ncc(CN(CCC(=O)O)Cc2ccccc2)c(C(=O)O)c1O`, the inhibition entry in experiment [1] and in [2] was “inactive” throughout.

For `Cc1nc(/N=N/c2cc(S(=O)(=O)O)c3cc([N+](=O)[O-])cc(S(=O)(=O)O)c3c2)c(COP(=O)(O)O)c(C=O)c1O`, half-maximal inhibition against P2X purinoceptor 7 (IC50) was put at 0.6 µM.

For `Cc1nc(/N=N/c2ccc(S(=O)(=O)O)cc2)c(CCC(=O)O)c(C(=O)O)c1O`, the inhibition is 57.6% in [5], 37.6% in experiment [6] and less than 50% in experiment [7].

On to `Cc1ncc(/C=C/C(=O)O)c(C=O)c1O`, for which the inhibition is 7.4% in [1] and 9.3% in experiment [2].

Turning to `Cc1nc(/N=N/c2cc(S(=O)(=O)O)ccc2S(=O)(=O)O)c(CCC(=O)O)c(C(=O)O)c1O`, the inhibition was 60.2% in experiment [5], 45.7% in experiment [6] and less than 50% in [7].

For `Cc1nc(/N=N/c2ccc(S(=O)(=O)O)cc2)c(CCC(=O)O)c(C=O)c1O`, the inhibition in [5] was 41.8%; in experiment [6], 46.5%; in experiment [7], less than 50%.

On to `Cc1nc(/N=N/c2ccc(C(=O)O)cc2)c(CCC(=O)O)c(C(=O)O)c1O`, for which the inhibition was 51.7% in experiment [5], 25.7% in [6] and less than 50% in [7].

For `Cc1ncc(CCC(=O)O)c(C=O)c1O`, the inhibition in [1] turned out to be 19.5%; in experiment [2] it was 22.3%.

For the compound `Cc1nc(/N=N/c2cc(S(=O)(=O)O)ccc2S(=O)(=O)O)c(CCC(=O)O)c(C=O)c1O`, the inhibition entry in experiment [8] was “inactive”. Besides, the inhibition is 58.6% in experiment [5], 40.1% in experiment [6], less than 50% in experiment [7] and “Dose-dependent effect” in experiment [9]. In addition, the Ratio IC50 in experiment [4] was found to be 0.7.

For the compound `Cc1ncc(CN(CCC(=O)O)Cc2ccccc2)c(C=O)c1O`, the inhibition result in experiment [1] and in experiment [2] was “inactive” in each case.

Take `Cc1ncc(COP(=O)(O)O)c(C=O)c1O` [PYRIDOXAL PHOSPHATE ANHYDROUS]: the inhibition came out at 13.2% in [1] and 20.1% in [2]. The half-inhibitory concentration (IC50) against P2X purinoceptor 1 [10] worked out at 10 µM.
